According to ChEMBL document CHEMBL1124687, “Analogues of atriopeptin(103-125)amide having high binding selectivity” (J Med Chem, 1989):
Positions of bridges follow the written chain, without caps; N, C: chain ends. Non-standard residues stand in square brackets, D forms with d. Residues, ends and D or L forms follow the SMILES beside them. ξ: configuration not given here. Nva = CCC[C@H](N)C(=O)O; ξA = CC(N)C(=O)O

Legend:
[1] = target: Atrial natriuretic peptide receptor (Homo sapiens) (UniProt P20594+P16066+P17342); test: Selectivity factor, ratio of NVR and VR relative binding potency; format: protein assay; conditions: Oryctolagus cuniculus
[2] = target: T1, Atrial natriuretic peptide receptor 3 (Homo sapiens) (UniProt P17342); test: Binding affinity for non-vasorelaxant receptor by competitive displacement of [125I]-AP(103-126) from rabbit lung membranes; format: tissue-based; conditions: Oryctolagus cuniculus, Membrane, target entry is the homologue from another species
T1 sequence (whole entry): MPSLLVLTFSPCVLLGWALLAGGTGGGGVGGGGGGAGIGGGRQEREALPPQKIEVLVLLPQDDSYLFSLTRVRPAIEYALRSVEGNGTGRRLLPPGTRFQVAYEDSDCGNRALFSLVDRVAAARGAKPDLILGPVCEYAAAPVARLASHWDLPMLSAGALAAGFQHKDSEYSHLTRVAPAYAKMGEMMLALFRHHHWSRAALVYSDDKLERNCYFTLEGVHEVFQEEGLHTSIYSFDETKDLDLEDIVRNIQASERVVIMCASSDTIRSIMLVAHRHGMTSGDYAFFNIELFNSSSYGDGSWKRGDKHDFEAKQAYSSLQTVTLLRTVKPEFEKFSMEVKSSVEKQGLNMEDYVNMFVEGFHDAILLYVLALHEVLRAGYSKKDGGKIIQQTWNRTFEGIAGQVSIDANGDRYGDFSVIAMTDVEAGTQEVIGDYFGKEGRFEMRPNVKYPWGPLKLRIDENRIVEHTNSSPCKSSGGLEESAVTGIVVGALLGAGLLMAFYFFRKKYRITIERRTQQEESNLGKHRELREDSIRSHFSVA

Oryctolagus cuniculus = organism: Oryctolagus cuniculus; test: Binding affinity for vasorelaxant receptor by competitive displacement of [125I]-AP(103-126) from rabbit lung membranes; format: tissue-based; conditions: Membrane
[3] = Apparent binding constant for vasorelaxant subclass of receptors; parameters: species or system Oryctolagus cuniculus
How it was run: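 Competitive binding assay on rabbit lung membranes, using atrial peptide analogues.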

In the case of `CC[C@H](C)[C@@H]1NC(=O)[C@H](CCCN=C(N)N)NC(=O)[C@H](CC(=O)O)NC(=O)[C@H]([C@@H](C)CC)NC(=O)[C@H](CCCN=C(N)N)NC(=O)CNC(=O)CNC(=O)[C@H](Cc2ccccc2)NC(=O)C(C)NC(=O)[C@@H](NC(=O)[C@@H](N)CO)CSSC[C@@H](C(=O)N[C@@H](CO)C(=O)N[C@@H](Cc2ccccc2)C(=O)N[C@@H](CCCN=C(N)N)C(N)=O)NC(=O)C(C)NC(=O)CNC(=O)[C@H](CC(C)C)NC(=O)CNC(=O)[C@H](CO)NC(=O)[C@H](CCC(N)=O)NC(=O)[C@H](C)NC(=O)CNC1=O` (some centres undefined) (H-SC[ξA]FGGRIDRIGAQSGLG[ξA]CSFR-NH2; disulfide 2-20), the Ratio [1] is reported as 464, the Relative potency [2] is reported as 1.3 and the Relative potency (Oryctolagus cuniculus) is reported as 0.0028.

Compound `CC[C@H](C)[C@@H]1NC(=O)[C@H](CCCN=C(N)N)NC(=O)[C@H](CC(=O)O)NC(=O)[C@H]([C@@H](C)CC)NC(=O)[C@H](CCCN=C(N)N)NC(=O)[C@@H](NC(=O)CNC(=O)[C@H](Cc2ccccc2)NC(=O)[C@H](C)NC(=O)[C@H](CO)NC(=O)[C@@H](N)CO)CSSC[C@@H](C(=O)NCC(=O)N[C@@H](CC(C)C)C(=O)NCC(=O)N[C@@H](C)C(=O)N[C@@H](CC(N)=O)C(=O)N[C@@H](CO)C(=O)N[C@@H](Cc2ccccc2)C(=O)N[C@@H](CCCN=C(N)N)C(N)=O)NC(=O)[C@H](CCC(N)=O)NC(=O)[C@H](C)NC(=O)CNC1=O` (H-SSAFGCRIDRIGAQCGLGANSFR-NH2; disulfide 6-15) has a Ratio [1] of 485, a Relative potency [2] of 0.63 and a Relative potency (Oryctolagus cuniculus) of 0.0013.

Compound `CC[C@H](C)[C@@H]1NC(=O)[C@H](CCCN=C(N)N)NC(=O)[C@H](CC(=O)O)NC(=O)[C@H]([C@@H](C)CC)NC(=O)[C@H](CCCN=C(N)N)NC(=O)[C@@H](NC(=O)CNC(=O)[C@H](Cc2ccccc2)NC(=O)[C@H](CSC)NC(=O)[C@H](CO)NC(=O)[C@@H](N)CO)CSSC[C@@H](C(=O)NCC(=O)N[C@@H](CC(C)C)C(=O)NCC(=O)N[C@@H](CSC)C(=O)N[C@@H](CC(N)=O)C(=O)N[C@@H](CO)C(=O)N[C@@H](Cc2ccccc2)C(=O)N[C@@H](CCCN=C(N)N)C(N)=O)NC(=O)[C@H](CCC(N)=O)NC(=O)[C@H](C)NC(=O)CNC1=O` (H-SSC(Me)FGCRIDRIGAQCGLGC(Me)NSFR-NH2; disulfide 6-15) has a Ratio [1] of 369, a Relative potency [2] of 0.59 and a Relative potency (Oryctolagus cuniculus) of 0.0016.

With `CC[C@H](C)[C@@H]1NC(=O)[C@H](CCCN=C(N)N)NC(=O)[C@H](CC(=O)O)NC(=O)[C@H]([C@@H](C)CC)NC(=O)[C@H](CCCN=C(N)N)NC(=O)CNC(=O)CNC(=O)[C@H](Cc2ccccc2)NC(=O)[C@@H](NC(=O)[C@H](CO)NC(=O)[C@@H](N)CO)CSSC[C@@H](C(=O)N[C@@H](CSC)C(=O)N[C@@H](CC(N)=O)C(=O)N[C@@H](CO)C(=O)N[C@@H](Cc2ccccc2)C(=O)N[C@@H](CCCN=C(N)N)C(N)=O)NC(=O)[C@H](CC(C)C)NC(=O)CNC(=O)[C@H](CO)NC(=O)[C@H](CCC(N)=O)NC(=O)[C@H](C)NC(=O)CNC1=O` (H-SSCFGGRIDRIGAQSGLCC(Me)NSFR-NH2; disulfide 3-18) the Ratio [1] was 32, the Relative potency [2] was 1.3 and the Relative potency (Oryctolagus cuniculus) was 0.041.

For `CC[C@H](C)[C@@H]1NC(=O)[C@H](CCCN=C(N)N)NC(=O)[C@H](CC(=O)O)NC(=O)[C@H]([C@@H](C)CC)NC(=O)[C@H](CCCN=C(N)N)NC(=O)CNC(=O)CNC(=O)[C@H](Cc2ccccc2)NC(=O)[C@@H](NC(=O)[C@H](CO)NC(=O)[C@@H](N)CO)CSSC[C@@H](C(=O)N[C@@H](CO)C(=O)N[C@@H](CC(N)=O)C(=O)N[C@@H](CO)C(=O)N[C@@H](Cc2ccccc2)C(=O)N[C@@H](CCCN=C(N)N)C(N)=O)NC(=O)[C@H](CC(C)C)NC(=O)CNC(=O)[C@H](CO)NC(=O)[C@H](CCC(N)=O)NC(=O)[C@H](C)NC(=O)CNC1=O` (H-SSCFGGRIDRIGAQSGLCSNSFR-NH2; disulfide 3-18), the Ratio [1] was 23, the Relative potency [2] was 1.3 and the Relative potency (Oryctolagus cuniculus) was 0.056.

In the case of `CCC[C@H](NC(=O)[C@@H]1CSSC[C@H](NC(=O)[C@H](CO)NC(=O)[C@@H](N)CO)C(=O)N[C@@H](Cc2ccccc2)C(=O)NCC(=O)NCC(=O)N[C@@H](CCCN=C(N)N)C(=O)N[C@@H]([C@@H](C)CC)C(=O)N[C@@H](CC(=O)O)C(=O)N[C@@H](CCCN=C(N)N)C(=O)N[C@@H]([C@@H](C)CC)C(=O)NCC(=O)N[C@@H](C)C(=O)N[C@@H](CCC(N)=O)C(=O)N[C@@H](CO)C(=O)NCC(=O)N[C@@H](CC(C)C)C(=O)N1)C(=O)N[C@@H](CC(N)=O)C(=O)N[C@@H](CO)C(=O)N[C@@H](Cc1ccccc1)C(=O)N[C@@H](CCCN=C(N)N)C(N)=O` (H-SSCFGGRIDRIGAQSGLC[Nva]NSFR-NH2; disulfide 3-18), the Ratio [1] is reported as 13, the Relative potency [2] is reported as 0.63 and the Relative potency (Oryctolagus cuniculus) is reported as 0.047.

In the case of `CC[C@H](C)[C@@H]1NC(=O)[C@H](CCCN=C(N)N)NC(=O)[C@H](CC(=O)O)NC(=O)[C@H]([C@@H](C)CC)NC(=O)[C@H](CCCN=C(N)N)NC(=O)CNC(=O)CNC(=O)[C@H](Cc2ccccc2)NC(=O)[C@@H](NC(=O)[C@H](CO)NC(=O)[C@@H](N)CO)CSSC[C@@H](C(=O)NC(C)C(=O)N[C@@H](CC(N)=O)C(=O)N[C@@H](CO)C(=O)N[C@@H](Cc2ccccc2)C(=O)N[C@@H](CCCN=C(N)N)C(N)=O)NC(=O)[C@H](CC(C)C)NC(=O)CNC(=O)[C@H](CO)NC(=O)[C@H](CCC(N)=O)NC(=O)[C@H](C)NC(=O)CNC1=O` (some centres undefined) (H-SSCFGGRIDRIGAQSGLC[ξA]NSFR-NH2; disulfide 3-18), the Ratio [1] is reported as 6, the Relative potency [2] is reported as 0.94 and the Relative potency (Oryctolagus cuniculus) is reported as 0.16.

`CC[C@H](C)[C@@H]1NC(=O)[C@H](CCCN=C(N)N)NC(=O)[C@H](CC(=O)O)NC(=O)[C@H]([C@@H](C)CC)NC(=O)[C@H](CCCN=C(N)N)NC(=O)[C@@H](NC(=O)CNC(=O)[C@H](Cc2ccccc2)NC(=O)CNC(=O)[C@H](CO)NC(=O)[C@@H](N)CO)CSSC[C@@H](C(=O)NCC(=O)N[C@@H](CC(C)C)C(=O)NCC(=O)NCC(=O)N[C@@H](CC(N)=O)C(=O)N[C@@H](CO)C(=O)N[C@@H](Cc2ccccc2)C(=O)N[C@@H](CCCN=C(N)N)C(N)=O)NC(=O)[C@H](CCC(N)=O)NC(=O)[C@H](C)NC(=O)CNC1=O` (H-SSGFGCRIDRIGAQCGLGGNSFR-NH2; disulfide 6-15) showed a Ratio [1] of 118, a Relative potency [2] of 1.3 and a Relative potency (Oryctolagus cuniculus) of 0.011. The Ki [3] was 7.4 nM.

`CC[C@H](C)[C@@H]1NC(=O)[C@H](CCCN=C(N)N)NC(=O)[C@H](CC(=O)O)NC(=O)[C@H]([C@@H](C)CC)NC(=O)[C@H](CCCN=C(N)N)NC(=O)[C@@H](NC(=O)CNC(=O)[C@H](Cc2ccccc2)NC(=O)CNC(=O)[C@H](CO)NC(=O)[C@@H](N)CO)CSSC[C@@H](C(=O)N[C@@H](CC(C)C)C(=O)NCC(=O)NCC(=O)N[C@@H](CC(N)=O)C(=O)N[C@@H](CO)C(=O)N[C@@H](Cc2ccccc2)C(=O)N[C@@H](CCCN=C(N)N)C(N)=O)NC(=O)[C@H](CO)NC(=O)[C@H](CCC(N)=O)NC(=O)[C@H](C)NC(=O)CNC1=O` (H-SSGFGCRIDRIGAQSCLGGNSFR-NH2; disulfide 6-16) showed a Ratio [1] of 1120, a Relative potency [2] of 0.81 and a Relative potency (Oryctolagus cuniculus) of 0.00072.

With `CC[C@H](C)[C@@H]1NC(=O)[C@H](CCCN=C(N)N)NC(=O)[C@H](CC(=O)O)NC(=O)[C@H]([C@@H](C)CC)NC(=O)[C@H](CCCN=C(N)N)NC(=O)[C@@H](NC(=O)CNC(=O)[C@H](Cc2ccccc2)NC(=O)[C@H](CO)NC(=O)[C@H](CO)NC(=O)[C@@H](N)CO)CSSC[C@@H](C(=O)NCC(=O)N[C@@H](CC(C)C)C(=O)NCC(=O)N[C@@H](CO)C(=O)N[C@@H](CC(N)=O)C(=O)N[C@@H](CO)C(=O)N[C@@H](Cc2ccccc2)C(=O)N[C@@H](CCCN=C(N)N)C(N)=O)NC(=O)[C@H](CCC(N)=O)NC(=O)[C@H](C)NC(=O)CNC1=O` (H-SSSFGCRIDRIGAQCGLGSNSFR-NH2; disulfide 6-15) the Ratio [1] was 293, the Relative potency [2] was 0.44 and the Relative potency (Oryctolagus cuniculus) was 0.0015.

In the case of `CCC[C@H](NC(=O)CNC(=O)[C@H](CC(C)C)NC(=O)CNC(=O)[C@@H]1CSSC[C@H](NC(=O)CNC(=O)[C@H](Cc2ccccc2)NC(=O)[C@H](CCC)NC(=O)[C@H](CO)NC(=O)[C@@H](N)CO)C(=O)N[C@@H](CCCN=C(N)N)C(=O)N[C@@H]([C@@H](C)CC)C(=O)N[C@@H](CC(=O)O)C(=O)N[C@@H](CCCN=C(N)N)C(=O)N[C@@H]([C@@H](C)CC)C(=O)NCC(=O)N[C@@H](C)C(=O)N[C@@H](CCC(N)=O)C(=O)N1)C(=O)N[C@@H](CC(N)=O)C(=O)N[C@@H](CO)C(=O)N[C@@H](Cc1ccccc1)C(=O)N[C@@H](CCCN=C(N)N)C(N)=O` (H-SS[Nva]FGCRIDRIGAQCGLG[Nva]NSFR-NH2; disulfide 6-15), the Ratio [1] is reported as 286, the Relative potency [2] is reported as 0.26 and the Relative potency (Oryctolagus cuniculus) is reported as 0.00091.
